The results in this text go back to ChEMBL document CHEMBL1157195, “Synthesis, cytotoxic activity, and SAR analysis of the derivatives of taxchinin A and brevifoliol” (Bioorg Med Chem, 2008).

Broadly, the IC50 is the concentration needed to halve the response being measured.

Activity calls are given as the source filed them. The rule behind the calls is not given here.

In one assay the test system is A459. In words: (§1) Cytotoxicity against human A459 cells after 72 hrs by sulforhodamine B assay. The assay is classed as cell-based. The method in brief:
(§2)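 Human non-small lung cancer cells (A459, ATCC), exponentially growing, seeded at 4 × 10^4/mL in 96-well plates and pre-incubated 72 h at 37 °C, 5% CO2. Compounds added at 100, 10, 1 and 0.1 μM; further 72 h exposure. Cells fixed with cold 50% TCA (4 °C, 1 h), stained 30 min with 0.4% SRB in 1% acetic acid, dye solubilized in 10 mM unbuffered Tris; OD read at 570 nm.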
On the technique in general: The SRB assay estimates cell density from bound dye.

Assay [1] can be described thus: as §1. The assay is classed as cell-based. The method in brief: as §2
The mark [2] stands for this setting: Homo sapiens, A459, 72 h, read-out: IC50.

In the case of `C=C1[C@H]2C[C@]3(C(C)(C)O)CC(=O)C(C)=C3[C@@H](OC(=O)c3ccccc3)[C@H](OC(C)=O)[C@]2(C)[C@@H](OC(C)=O)C[C@@H]1O`, the outcome in the assay with A459 was inactive.

With `C=C1[C@@H](O[Si](CC)(CC)CC)C[C@H](OC(C)=O)[C@@]2(C)[C@@H](OC(C)=O)[C@H](OC(=O)c3ccccc3)C3=C(C)[C@@H](O[Si](CC)(CC)CC)C[C@@]3(C(C)(C)O)[C@@H](OC(C)=O)[C@H]12`, in assay [1] (setting [2]), the IC50 worked out at 87.3 µM.

On to `C=C1[C@H]2C=C3CC(=O)C(C)=C3C(OC(=O)c3ccccc3)=C[C@]2(C)[C@@H](OC(C)=O)C[C@@H]1O`, for which the IC50 in assay [1] (setting [2]) turned out to be 80.7 µM.

On to `C=C1[C@@H](O[Si](C)(C)C(C)(C)C)C[C@H](OC(C)=O)[C@@]2(C)[C@@H](OC(C)=O)[C@H](OC(=O)c3ccccc3)C3=C(C)[C@@H](O[Si](C)(C)C(C)(C)C)C[C@@]3(C(C)(C)O)[C@@H](OC(C)=O)[C@H]12`, for which the IC50 entry in assay [1] (a459) is “Not Active”.

For the molecule `C=C1C(=O)C=C[C@@]2(C)[C@@H](OC(C)=O)[C@H](OC(=O)c3ccccc3)C3=C(C)[C@@H](O)C[C@@]3(C(C)(C)O)[C@@H](OC(C)=O)[C@H]12`, the IC50 in assay [1] (setting [2]) was 5.89 µM.

Take `C=C1[C@H]2C=C3CC(=O)C(C)=C3[C@@H](OC(=O)c3ccccc3)[C@H](OC(C)=O)[C@]2(C)[C@@H](OC(C)=O)C[C@@H]1O`: the IC50 in assay [1] (setting [2]) came to 21.5 µM.

Take `C=C1[C@@H](O)C[C@H](OC(C)=O)[C@@]2(C)[C@@H](OC(C)=O)[C@H](OC(=O)c3ccccc3)C3=C(C)C(=O)C[C@@]3(C(C)(C)O)[C@@H](OC(C)=O)[C@H]12` [13-OXO-TAXCHININ A]: the IC50 in assay [1] (setting [2]) worked out at 91.6 µM.

For the molecule `C=C1C(=O)C[C@H](OC(C)=O)[C@@]2(C)[C@@H](OC(C)=O)[C@H](OC(=O)c3ccccc3)C3=C(C)[C@@H](O[Si](C)(C)C(C)(C)C)C[C@@]3(C(C)(C)O)[C@@H](OC(C)=O)[C@H]12`, the IC50 in assay [1] (setting [2]) was 0.48 µM.

In the case of `C=C1[C@@H](O)C[C@H](OC(C)=O)[C@@]2(C)[C@@H](OC(C)=O)[C@H](OC(=O)c3ccccc3)C3=C(C)[C@@H](O)C[C@@]3(C(C)(C)O)[C@@H](OC(C)=O)[C@H]12` [TAXCHININ A], the IC50 in assay [1] (setting [2]) was found to be 60.5 µM.

Take `C=C1[C@H]2C[C@]3(C(C)(C)O)C[C@H](O)C(C)=C3[C@@H](OC(=O)c3ccccc3)[C@H](OC(C)=O)[C@]2(C)[C@@H](OC(C)=O)C[C@@H]1O`: in the assay on A459, the result was inactive.

With `C=C1C(=O)C[C@H](OC(C)=O)[C@@]2(C)[C@@H](OC(C)=O)[C@H](OC(=O)c3ccccc3)C3=C(C)C(=O)C[C@@]3(C(C)(C)O)[C@@H](OC(C)=O)[C@H]12` [5,13-DIOXOTAXCHININ A], the IC50 in assay [1] (setting [2]) stood at 1.68 µM.

Consider `CC(=O)O[C@H]1CC=C(C=O)[C@H]2C[C@]3(C(C)(C)O)CC(=O)C(C)=C3[C@@H](OC(=O)c3ccccc3)[C@H](OC(C)=O)[C@]12C`, for which the IC50 in assay [1] (setting [2]) is 31.6 µM.

Regarding `CC(=O)O[C@H]1CC=C(C=O)[C@H]2C=C3CC(=O)C(C)=C3[C@@H](OC(=O)c3ccccc3)[C@H](OC(C)=O)[C@]12C`, the IC50 in assay [1] (setting [2]) was determined as 11.3 µM.

As for `C=C1[C@@H](O)C[C@H](OC(C)=O)[C@@]2(C)[C@@H](OC(C)=O)[C@H](OC(=O)c3ccccc3)C3=C(C)[C@@H](O[Si](C)(C)C(C)(C)C)C[C@@]3(C(C)(C)O)[C@@H](OC(C)=O)[C@H]12`, the IC50 in assay [1] (setting [2]) was 12.4 µM.

Regarding `C=C1[C@H]2C[C@@]34C[C@@H](OC3(C)C)C(C)=C4[C@@H](OC(=O)c3ccccc3)[C@H](OC(C)=O)[C@]2(C)[C@@H](OC(C)=O)C[C@@H]1O`, the IC50 in assay [1] (setting [2]) amounted to 46.5 µM.

For `C=C1C(=O)C=C[C@]2(C)[C@@H]1C[C@]1(C(C)(C)O)CC(=O)C(C)=C1[C@@H](OC(=O)c1ccccc1)[C@@H]2OC(C)=O`, in assay [1] (setting [2]), the IC50 worked out at 6.22 µM.

As for `CC(=O)O[C@H]1CC=C(C=O)[C@H]2C[C@@]34C[C@@H](OC3(C)C)C(C)=C4[C@@H](OC(=O)c3ccccc3)[C@H](OC(C)=O)[C@]12C`, in assay [1] (setting [2]), the IC50 is 6.17 µM.

As for `C=C1[C@@H](O)C[C@H](OC(C)=O)[C@@]2(C)[C@@H](OC(C)=O)[C@H](OC(=O)c3ccccc3)C3=C(C)[C@H]4C[C@]3([C@@H](OC(C)=O)[C@H]12)C(C)(C)O4`, the IC50 result in assay [1] (a459) is on record as “Not Active”.

In the case of `C=C1C(=O)C[C@H](OC(C)=O)[C@@]2(C)[C@@H](OC(C)=O)[C@H](OC(=O)c3ccccc3)C3=C(C)[C@H]4C[C@]3([C@@H](OC(C)=O)[C@H]12)C(C)(C)O4`, the IC50 in assay [1] (setting [2]) turned out to be 0.75 µM.

For `C=C1C(=O)C[C@H](OC(C)=O)[C@@]2(C)[C@@H](OC(C)=O)[C@H](OC(=O)c3ccccc3)C3=C(C)[C@@H](O)C[C@@]3(C(C)(C)O)[C@@H](OC(C)=O)[C@H]12`, the IC50 in assay [1] (setting [2]) was 3.16 µM.

As to `C=C1C(=O)C=C[C@]2(C)[C@@H]1C=C1CC(=O)C(C)=C1[C@@H](OC(=O)c1ccccc1)[C@@H]2OC(C)=O`, the 50% inhibitory concentration (IC50) in assay [1] (setting [2]) was 2.8 µM.

As for `C=C1C(=O)C=C[C@@]2(C)[C@@H](OC(C)=O)[C@H](OC(=O)c3ccccc3)C3=C(C)C(=O)C[C@@]3(C(C)(C)O)[C@@H](OC(C)=O)[C@H]12`, in assay [1] (setting [2]), the IC50 is 2.48 µM.

Regarding `C=C1[C@@H](O[Si](CC)(CC)CC)C[C@H](OC(C)=O)[C@]2(C)[C@@H]1C=C1CC(=O)C(C)=C1[C@@H](OC(=O)c1ccccc1)[C@@H]2OC(C)=O`, the concentration for half-maximal inhibition (IC50) in assay [1] (setting [2]) was 17.4 µM.
